Screening data (PubChem)
Compounds with a hit are over-represented: about 3.7% of the library has one in this group of screens.
KCNK9 block – inhibitors of human KCNK9 two-pore domain potassium channel; Q9NPC2; HEK293 KCNK9, FluxOR thallium flux fluorescence; active compounds read low; B-score at 10 µM; actives 1.2% (n = 310,000); AID 488922;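 active means ratio B-score over 3 SD below the library mean, with starting fluorescence within 5 SD of its mean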;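 further: negative B-score means less thallium flux so channel inhibition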
Target sequence (Q9NPC2 whole entry, looked up, the tested form may be a part): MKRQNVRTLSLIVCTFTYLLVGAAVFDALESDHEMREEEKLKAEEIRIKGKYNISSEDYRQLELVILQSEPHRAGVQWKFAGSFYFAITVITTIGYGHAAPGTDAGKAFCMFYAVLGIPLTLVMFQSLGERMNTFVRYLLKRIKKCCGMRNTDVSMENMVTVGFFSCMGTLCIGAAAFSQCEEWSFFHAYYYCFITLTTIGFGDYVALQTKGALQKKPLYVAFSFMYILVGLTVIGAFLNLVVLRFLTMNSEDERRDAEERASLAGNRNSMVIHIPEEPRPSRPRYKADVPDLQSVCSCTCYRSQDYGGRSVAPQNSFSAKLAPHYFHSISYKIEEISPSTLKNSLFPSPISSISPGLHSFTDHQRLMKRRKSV
KCNQ1 pot – human KCNQ1 channel potentiation or activation; P51787; CHO-K1 KCNQ1, thallium flux FluxOR fluorescence; active compounds read high; B-score at 10 µM; actives 0.35% (n = 310,000); AID 2648;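 active means fluorescence ratio B-score, a plate-corrected score, at least three library SD, with initial intensity B-score within 5 SD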
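Medium – assay buffer, equal DMSO in all wells · Material – CHO-K1 cell line with stable KCNQ1 potassium channel expression · Signal – kinetic FluxOR thallium fluorescence, 10-s 1-Hz baseline, 110-s post-stimulus read · Compound – single concentration per compound, DMSO matched to controls · Schedule – 37 °C overnight plating, 90-min dark dye load, 20-min compound pretreatment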
KCNQ1 inh – inhibitors of human KCNQ1 potassium channel; B-score at 10 µM; AID 2642; P51787; CHO-K1 KCNQ1, FluxOR thallium flux fluorescence; active compounds read high; actives 1.3% (n = 310,000);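 active means compounds whose thallium flux B-score, printed positive for inhibition, exceeds three library SD while starting fluorescence stays within three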;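 further: channel opened by potassium depolarization with thallium stimulus after 20 min compound exposure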
KCNK3 inh – human KCNK3 channel inhibition, primary screen; O14649; AID 602410; actives 0.84% (n = 340,000); CHO-KCNK3 thallium flux, FluxOR fluorescence; active compounds read low; B-score at 10 µM;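 active means B-score under library mean minus 4 SD, starting fluorescence ratio at most library mean plus 5 SD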;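 further: more negative B-score means stronger inhibition of thallium flux through KCNK3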
hERG rescue – hERG (human) protection from proarrhythmic block; actives 0.51% (n = 310,000); Q12809; activation (rescue from dofetilide block), less the hit threshold, % at 10 µM; CHO-hERG, FluxOR thallium flux, dofetilide IC70 present;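 active means activation above the mean of controls blocked by dofetilide plus 5 SD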;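 further: thallium influx through hERG after potassium depolarization seen as dye fluorescence rise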
Kir21 inh – inhibitors of mouse Kir2.1 inward-rectifier potassium channel; B-score at 10 µM; HEK293-Kir2.1, FluxOR thallium flux fluorescence; active compounds read low; actives 0.85% (n = 310,000);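 active means fluorescence ratio B-score at or below minus 3 SD of library scores, with starting-brightness B-score within 2 SD, cut at about -4.2 in these data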;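 further: channel flux triggered by added potassium and thallium sulfate stimulus; B-score of peak minus minimum fluorescence over baseline after thallium stimulus; more negative B-score means stronger Kir2.1 block with less thallium influx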
KCNQ1 inh valid – confirmation of human KCNQ1 potassium channel inhibitors. shares compounds with KCNQ1 inh. KCNQ1 cell line, FluxOR thallium flux fluorescence. inhibition, % at 10 µM. actives 93% (n = 1,600);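 active means primary screen active, with duplicate mean exceeding buffer control mean plus 3 SD of buffer wells, cut at about 28% in these data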;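 further: 0% = buffer control ratio and 100% = XE991 inhibitor control ratio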
CHO Tl flux – activity in parental CHO cells lacking KCNQ1. fluorescence ratio (Tl flux) at 10 µM. actives 21% (n = 1,600). parental CHO-K1, FluxOR thallium flux fluorescence ratio; active compounds read low; zero means no signal rise above baseline. shares compounds with KCNQ1 inh;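 active means mean of duplicate thallium-flux fluorescence ratios in parental host cells more than 5 SD below the buffer control mean, cut at about 0.38 in these data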;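 further: ratio is peak minus minimum fluorescence divided by baseline fluorescence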
KCNQ1 ephys val – human KCNQ1 inhibition validated by electrophysiology; shares compounds with KCNQ1 inh; actives 20% (n = 490); AID 624120; calls only at 10 µM; KCNQ1-CHO cells, automated patch clamp current;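 active means KCNQ1 current drop exceeding 3 SD of negative control wells, seen in both duplicate runs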;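 further: steady state current during a 2 s step from -80 to +40 mV; negative values mean current inhibition and positive values mean potentiation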
KCNQ2 spec – KCNQ1 inhibitor that also blocks rat KCNQ2 channel; shares compounds with KCNQ1 inh; KCNQ2 cells, FluxOR thallium flux fluorescence; inhibition, % at 10 µM; actives 71% (n = 1,600);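 active means mean percent inhibition of the KCNQ2 thallium signal more than 5 SD above the buffer-only control wells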;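 further: KCNQ2 expressed in CHO cells; 0% = buffer control wells and 100% = XE-991 inhibitor control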
KCNQ1 KCNE1 spec – human KCNQ1/KCNE1 inhibition in KCNQ1 specificity screen. shares compounds with KCNQ1 inh. KCNQ1/KCNE1 cells, FluxOR thallium flux fluorescence. inhibition, % at 10 µM. actives 77% (n = 1,600). AID 652147;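 active means mean percent inhibition of duplicate wells above the buffer-only control mean plus 3 SD of those controls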;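 further: 0% = buffer only wells and 100% = XE-991 inhibitor control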
Numbers without * were called inactive; i = inactive; x = no result shown; + = active, no number.

SMILES	KCNK9 block	KCNQ1 pot	KCNQ1 inh	KCNK3 inh	hERG rescue	Kir21 inh	KCNQ1 inh valid	CHO Tl flux	KCNQ2 spec	KCNQ1 KCNE1 spec	others
Cc1cccc(-n2ncc3c(N)ncnc32)c1	i	i	i	i	-4.2	1.24	x	x	x	x
CCOc1ccccc1C(=O)OCC(=O)NCCNC(=O)COC(=O)c1ccccc1OCC	i	i	i	i	-8.8	1.13	x	x	x	x
CCOc1ccc(/C=N/O)cc1	i	i	i	i	-6.4	-1.74	x	x	x	x
Clc1cc(Br)ccc1OCCCNCc1ccccc1	i	i	7*	i	-10.6	-10*	67.5*	0.466	90.0%*	i
COc1cccc(NC(=S)N(CCCN2CCC(C)CC2)Cc2cccs2)c1	i	i	i	i	-8.6	1.27	x	x	x	x
O=C(Cc1ccc(NC(=O)C2CCN(C(=O)C3CC3)CC2)cc1)Nc1ccc(C(=O)N2CCOCC2)cc1	x	x	x	i	x	x	x	x	x	x
CC(=O)Nc1ccc2nc(-c3cccn3C)[nH]c2c1	i	i	i	i	-4.3	0.53	x	x	x	x
Cc1cccc(N2C(=O)c3cccc4c(N)ccc(c34)C2=O)c1	i	i	23*	i	-51.3	-17.6	+	0.0085*	i	i
c1ccc2c(c1)ncn2CCCCOc1ccc2c(c1)CCC2	i	i	7*	i	-17.9	-0.88	118.5*	0.479	91.0%*	82.5%*	KCNQ1 ephys val=i
S=C(NCCc1cccc(Cl)c1)NCc1ccccc1	i	i	8*	i	-6.9	-3.82	66.0*	0.475	i	55.5%*
O=c1c2c(nc3n1CCCCC3)-c1ccccc1CC21CCCC1	i	i	8*	i	-1.5	0.56	122.0*	0.411	115.3%*	150.5%*	KCNQ1 ephys val=i
CCCc1cc(=O)oc2cc(OCc3ccc(C(=O)O)cc3)ccc12	i	i	i	i	0.1	-0.18	x	x	x	x
N#Cc1c(Cl)nsc1NC(=O)c1ccccc1	i	i	6*	i	-29.1	0.47	0.0	0.529	i	i
COc1ccc(-c2nc(CSCC(=O)NC3CCN(Cc4ccccc4)CC3)c(C)o2)cc1OC	i	i	i	i	-6.5	1.07	x	x	x	x
C=CCNc1nc2ccccc2nc1NS(=O)(=O)c1ccc(Br)cc1	i	i	7*	i	-2.7	0.73	70.5*	0.514	59.0%*	i
O=C1CSc2ccc(C(=O)Nc3cccc(S(=O)(=O)Nc4ccc(Br)cc4)c3)cc2N1	i	i	10*	i	-10.0	-0.28	138.0*	0.331*	100.7%*	188.0%*
CCOC(=O)c1c(N)c(C#N)cn1-c1ccccc1	i	i	i	i	-13.1	0.92	x	x	x	x
COc1cccc(COC(=O)c2c(C)nn(-c3ccccc3)c2Cl)c1OC	i	i	7*	i	-9.2	0.17	113.5*	0.421	116.0%*	99.0%*	KCNQ1 ephys val=i
CCc1ccccc1N1CCN(S(=O)(=O)c2ccc(F)c(C)c2)CC1	i	i	7*	i	-14.2	0.82	91.0*	0.438	80.0%*	91.0%*	KCNQ1 ephys val=i
c1ccc(CCNc2ccnc3cc4ccccc4cc23)cc1	-7.34*	i	10*	i	-39.5	-7.17*	129.5*	0.377*	81.3%*	118.0%*
Cc1nc(-c2cccc(NC(=O)c3cccs3)c2)cs1	i	i	i	i	-15.5	-0.63	x	x	x	x
